Test results taken from ChEMBL document CHEMBL1137311, “Peptide inhibitors of West Nile NS3 protease: SAR study of tetrapeptide aldehyde inhibitors” (J Med Chem, 2006).
Non-standard residues stand in square brackets, D forms with d. Residues, ends and D or L forms follow the SMILES beside them. *: point of attachment. NMeR = CN[C@@H](CCCNC(=N)N)C(=O)O; NMeK = CN[C@@H](CCCCN)C(=O)O; NMeNle = CCCC[C@H](NC)C(=O)O; Phg = N[C@H](C(=O)O)c1ccccc1; dNle = CCCC[C@@H](N)C(=O)O; Nle = CCCC[C@H](N)C(=O)O; Bz = O=C(c1ccccc1)*

experiment: Inhibition of West Nile virus NS3 protease
Outline: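 Enzyme: WNV CF40-gly-NS3pro187 conjugate at 50 nM, preincubated with a range of inhibitor concentrations for 30 min at 37 °C. Buffer: 50 mM Tris pH 8.5 with 1 mM CHAPS. Reaction started with 20 µM Bz-nKRR-AMC. Fluorescence (ex 385/em 465 nm) followed continuously. IC50 from nonlinear fit of initial velocities, each point in duplicate within a single experiment.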

Row | Compound | IC50
1 | CCCC[C@H](NC(=O)c1ccccc1)C(=O)N[C@@H](CCCCN)C(=O)N[C@@H](C)C(=O)N[C@H](C=O)CCCN=C(N)N (Bz-[Nle]KAR-aldehyde) | 262 µM
2 | CCCC[C@H](NC(=O)c1ccccc1)C(=O)N[C@@H](CCCCN)C(=O)N[C@@H](Cc1ccccc1)C(=O)N[C@H](C=O)CCCNC(=N)N (Bz-[Nle]KFR-aldehyde) | 108 µM
3 | CCCC[C@H](NC(=O)c1ccccc1)C(=O)N[C@@H](CCCCN)C(=O)N[C@@H](CCCNC(=N)N)C(=O)N[C@H](C=O)Cc1ccccc1 (Bz-[Nle]KRF-aldehyde) | 110 µM
4 | CCCC[C@H](NC(=O)c1ccccc1)C(=O)N[C@@H](CCCCN)C(=O)N[C@@H](CCCNC(=N)N)C(=O)N[C@H](C=O)Cc1cnc[nH]1 (Bz-[Nle]KRH-aldehyde) | 43.1 µM
5 | CCCC[C@H](NC(=O)c1ccccc1)C(=O)N[C@@H](CCCCN)C(=O)N[C@@H](CCCNC(=N)N)C(=O)N[C@H](C=O)CCCCN (Bz-[Nle]KRK-aldehyde) | 57.7 µM
6 | CCCC[C@H](NC(=O)c1ccccc1)C(=O)N[C@@H](CCCCN)C(=O)N[C@@H](CCCNC(=N)N)C(=O)N[C@H](C=O)c1ccccc1 (Bz-[Nle]KR[Phg]-aldehyde) | 90.9 µM
7 | CCCC[C@H](NC(=O)c1ccccc1)C(=O)N[C@@H](CCCCN)C(=O)N(C)[C@@H](CCCN=C(N)N)C(=O)N[C@H](C=O)CCCN=C(N)N (Bz-[Nle]K[NMeR]R-aldehyde) | 57.8 µM
8 | CCCC[C@H](NC(=O)c1ccccc1)C(=O)N[C@@H](CCCCN)C(=O)N[C@H](CCCN=C(N)N)C(=O)N[C@H](C=O)CCCN=C(N)N (Bz-[Nle]K[dR]R-aldehyde) | 129 µM
9 | CCCC[C@H](NC(=O)c1ccccc1)C(=O)N(C)[C@@H](CCCCN)C(=O)N[C@@H](CCCN=C(N)N)C(=O)N[C@H](C=O)CCCN=C(N)N (Bz-[Nle][NMeK]RR-aldehyde) | 73.6 µM
10 | CCCC[C@H](NC(=O)c1ccccc1)C(=O)N[C@H](CCCCN)C(=O)N[C@@H](CCCN=C(N)N)C(=O)N[C@H](C=O)CCCN=C(N)N (Bz-[Nle][dK]RR-aldehyde) | 23.8 µM

Stronger by IC50, values ahead:

Row | IC50 | Compound
11 | 14.3 µM | CCCC[C@H](NC(=O)c1ccccc1)C(=O)N1CCC[C@H]1C(=O)N[C@@H](CCCN=C(N)N)C(=O)N[C@H](C=O)CCCN=C(N)N (Bz-[Nle]PRR-aldehyde)
12 | 14 µM | CCCC[C@H](NC(=O)c1ccccc1)C(=O)N[C@@H](CCCCN)C(=O)N[C@@H](CCCN=C(N)N)C(=O)N[C@@H](C=O)CCCN=C(N)N (Bz-[Nle]KR[dR]-aldehyde)
13 | 10 µM | CCCC[C@H](NC(=O)c1ccccc1)C(=O)N[C@@H](CCCCN)C(=O)N[C@@H](CCCN=C(N)N)C(=O)N[C@H](C=O)Cc1c[nH]c2ccccc12 (Bz-[Nle]KRW-aldehyde)
14 | 9.3 µM | CCCC[C@@H](C(=O)N[C@@H](CCCCN)C(=O)N[C@@H](CCCN=C(N)N)C(=O)N[C@H](C=O)CCCN=C(N)N)N(C)C(=O)c1ccccc1 (Bz-[NMeNle]KRR-aldehyde)
15 | 4.6 µM | CCCC[C@H](NC(=O)c1ccccc1)C(=O)N[C@@H](CCCCN)C(=O)N[C@@H](CCCN=C(N)N)C(=O)N[C@@H](C)C=O (Bz-[Nle]KRA-aldehyde)
16 | 4.2 µM | CCCC[C@H](NC(=O)c1ccccc1)C(=O)N[C@@H](Cc1ccccc1)C(=O)N[C@@H](CCCNC(=N)N)C(=O)N[C@H](C=O)CCCNC(=N)N (Bz-[Nle]FRR-aldehyde)
17 | 4.1 µM | CCCC[C@H](NC(=O)c1ccccc1)C(=O)N[C@@H](CCCCN)C(=O)N[C@@H](CCCNC(=N)N)C(=O)N[C@H](C=O)CCCNC(=N)N (Bz-[Nle]KRR-aldehyde)
18 | 3.8 µM | CCCC[C@H](NC(=O)c1ccccc1)C(=O)N[C@@H](C)C(=O)N[C@@H](CCCNC(=N)N)C(=O)N[C@H](C=O)CCCNC(=N)N (Bz-[Nle]ARR-aldehyde)
19 | 2.6 µM | CCCC[C@@H](NC(=O)c1ccccc1)C(=O)N[C@@H](CCCCN)C(=O)N[C@@H](CCCN=C(N)N)C(=O)N[C@H](C=O)CCCN=C(N)N (Bz-[dNle]KRR-aldehyde)
20 | 1.9 µM | CCCC[C@H](NC(=O)c1ccccc1)C(=O)N[C@@H](CCCCN)C(=O)N[C@@H](CCCCN)C(=O)N[C@H](C=O)CCCNC(=N)N (Bz-[Nle]KKR-aldehyde)
21 | 1.2 µM | NCCCC[C@H](NC(=O)[C@H](Cc1ccccc1)NC(=O)c1ccccc1)C(=O)N[C@@H](CCCN=C(N)N)C(=O)N[C@H](C=O)CCCN=C(N)N (Bz-FKRR-aldehyde)
22 | 0.7 µM | C[C@H](NC(=O)c1ccccc1)C(=O)N[C@@H](CCCCN)C(=O)N[C@@H](CCCNC(=N)N)C(=O)N[C@H](C=O)CCCNC(=N)N (Bz-AKRR-aldehyde)
